Laboratory results as given in ChEMBL document CHEMBL2396631, “(+)-Altholactone exhibits broad spectrum immune modulating activity by inhibiting the activation of pro-inflammatory cytokines in RAW 264.7 cell lines” (Bioorg Med Chem, 2013).
The source made the active and inactive calls. The calls are words filed in the database; no cut-off is given here.

Columns and labels:
[1] = Inhibition of LPS-induced NF-kappaB activation in mouse RAW264.7 cells after 18 hrs by luciferase assay; assay type: cell-based; settings: RAW264.7, 18 h
In short: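 RAW264.7 cells stably carrying an NF-κB luciferase reporter plated at 5 × 10⁴ per well and allowed 24 h recovery. Then treated with compound plus LPS 100 ng/mL for 18 h. Lysates read after adding luciferase assay reagent. IC50 given as mean ± SE, n = 3.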

RAW264.7 [2] = experiment: Cytotoxicity against mouse RAW264.7 cells after 18 hrs by MTT assay; assay type: cell-based; settings: RAW264.7, 18 h
In short: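 Murine macrophage RAW264.7 cells exposed to compound about 18 h, tested at 6.25–100 µM from DMSO stock. MTT added for 2 h, formazan dissolved in DMSO and read at 570 nm. IC50 given as mean ± SE, n = 3.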

RAW264.7 [3] = experiment: Antiinflammatory activity in mouse RAW264.7 cells assessed as reduction of LPS-induced IFN-beta mRNA expression by quantitative real-time PCR analysis; assay type: functional, cell-based
In short: (§1)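 Cells treated with compound (0.7–12.5 µM) plus LPS 100 ng/mL. Total RNA analysed by SYBR Green real-time qPCR, with each gene normalised to GAPDH. Mean ± SD of three independent experiments; one-way ANOVA, p < 0.05 taken as significant.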

MDA-MB-231 = experiment: Cytotoxicity against human MDA-MB-231 cells up to 100 uM after 20 hrs by MTT assay; assay type: cell-based; settings: mda-mb-231, 20 h
In short: (§2)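 Non-tumorigenic MCF-10A and tumorigenic MCF-7, MDA-MB-231, PC3 and LNCaP cells grown in 96-well plates in their own growth media. Treated with 6.25, 12.5, 25, 50 or 100 µM compound from DMSO stock for 20 h, then MTT added for 2 h. Formazan dissolved in DMSO and absorbance read at 570 nm.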

RAW264.7 [4] = experiment: Antiinflammatory activity in mouse RAW264.7 cells assessed as reduction of LPS-induced iNOS expression at 5 uM after 4 hrs by Western blot analysis; assay type: functional, cell-based
In short: (§3)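 Near-confluent cells treated with rising compound concentrations (1.5–12.0 µM) plus LPS for 4 h at 37 °C. Lysed directly in SDS loading buffer, sonicated, heated, run on 4–15% gels, then transferred. Probed for phospho-IκBα, IκBα, iNOS and COX-2, with β-actin as the loading reference; HRP secondaries used.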

RAW264.7 [5] = experiment: Antiinflammatory activity in mouse RAW264.7 cells assessed as reduction of LPS-induced IL-6 mRNA expression by quantitative real-time PCR analysis; assay type: functional, cell-based; in short: as §1
RAW264.7 [6] = experiment: Antiinflammatory activity in mouse RAW264.7 cells assessed as reduction of LPS-induced IP-10 mRNA expression by quantitative real-time PCR analysis; assay type: functional, cell-based; in short: as §1
RAW264.7 [7] = experiment: Inhibition of LPS-induced NF-kappaB activation in mouse RAW264.7 cells assessed as reduction of IkappaBalpha phosphorylation at 1.5 to 12 uM after 4 hrs by Western blot analysis; assay type: cell-based; in short: as §3
MCF-10A = experiment: Cytotoxicity against human MCF10A cells up to 100 uM after 20 hrs by MTT assay; assay type: cell-based; in short: as §2
RAW264.7 [8] = experiment: Antiinflammatory activity in mouse RAW264.7 cells assessed as reduction of LPS-induced IL-1beta mRNA expression by quantitative real-time PCR analysis; assay type: functional, cell-based; in short: as §1
LNCaP = experiment: Cytotoxicity against human LNCAP cells up to 100 uM after 20 hrs by MTT assay; assay type: cell-based; in short: as §2
RAW264.7 [9] = experiment: Antiinflammatory activity in mouse RAW264.7 cells assessed as reduction of LPS-induced G-CSF mRNA expression by quantitative real-time PCR analysis; assay type: functional, cell-based; in short: as §1
RAW264.7 [10] = experiment: Antiinflammatory activity in mouse RAW264.7 cells assessed as inhibition of LPS-induced nitric oxide production after 24 hrs by Griess assay; assay type: functional, cell-based; settings: RAW264.7, 24 h
In short: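 Cells plated in RPMI1640, 24 h at 37 °C; medium changed, then compound plus E. coli 055:B5 LPS added. Supernatant mixed with Griess reagent (sulfanilamide/naphthylethylenediamine in H3PO4), 30 min at room temperature in the dark. IC50 given as mean ± SE, n = 3.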

RAW264.7 [11] = experiment: Antiinflammatory activity in mouse RAW264.7 cells assessed as reduction of LPS-induced COX2 mRNA expression by quantitative real-time PCR analysis; assay type: functional, cell-based; in short: as §1
PC-3 = experiment: Cytotoxicity against human PC3 cells up to 100 uM after 20 hrs by MTT assay; assay type: cell-based; settings: pc-3, 20 h; in short: as §2
MCF7 = experiment: Cytotoxicity against human MCF7 cells up to 100 uM after 20 hrs by MTT assay; assay type: cell-based; settings: mcf7, 20 h; in short: as §2
RAW264.7 [12] = experiment: Antiinflammatory activity in mouse RAW264.7 cells assessed as reduction of LPS-induced COX2 expression at 5 uM after 4 hrs by Western blot analysis; assay type: functional, cell-based; in short: as §3
RAW264.7 [13] = experiment: Antiinflammatory activity in mouse RAW264.7 cells assessed as reduction of LPS-induced iNOS mRNA expression by quantitative real-time PCR analysis; assay type: functional, cell-based; in short: as §1
RAW264.7 [14] = experiment: Antiinflammatory activity in mouse RAW264.7 cells assessed as reduction of LPS-induced MCP1 mRNA expression by quantitative real-time PCR analysis; assay type: functional, cell-based; in short: as §1

Compound	IC50 [1] [µM]	IC50 (RAW264.7 [2]) [µM]	IC50 (RAW264.7 [3]) [µM]	Activity (MDA-MB-231)	inhibition (RAW264.7 [4])	IC50 (RAW264.7 [5]) [µM]	IC50 (RAW264.7 [6]) [µM]	inhibition (RAW264.7 [7])	Activity (MCF-10A)	IC50 (RAW264.7 [8]) [µM]	Activity (LNCaP)	IC50 (RAW264.7 [9]) [µM]	IC50 (RAW264.7 [10]) [µM]	IC50 (RAW264.7 [11]) [µM]	Activity (PC-3)	Activity (MCF7)	inhibition (RAW264.7 [12])	IC50 (RAW264.7 [13]) [µM]	IC50 (RAW264.7 [14]) [µM]
CC(=O)O[C@H]1[C@@H]2OC(=O)C=C[C@@H]2O[C@@H]1c1ccccc1 [(+)-3-O-ACETYLALTHOLACTONE]	34.3	36.1																	
O=C1C=C[C@@H]2O[C@H](c3ccccc3)[C@@H](O)[C@@H]2O1 [ALTHOLACTONE]	6.7	43.4	0.8	Non-toxic	Active	0.9	5	Active	Non-toxic	3	Non-toxic	4	0.8	3	Non-toxic	Non-toxic	Active	2	4
O=C1C=CC[C@H](/C=C/c2ccccc2)O1 [GONIOTHALAMIN]	27.4	34.2																	
